These results are taken from PMC5499704 (Journal of medicinal chemistry, 2016).

Each structure is given as a SMILES string.

One data set concerns MCF-7. Kind of data set: Proliferation of breast cancer cells, MCF-7. The class given is cell-based. Particulars: Homo sapiens, MCF7, 120 h, read-out: IC50, proliferation. In outline: (§1)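 Cells grown in phenol red-free DMEM with 5% FBS at 37 °C, 5% CO2. MCF-7/TamR cells were derived by prolonged 4-hydroxytamoxifen exposure. Cells seeded at 50000/well, then treated 5 days with test compound at six doses from 10−10 to 10−5 M, with DMSO vehicle. Viable cells counted by Coulter counter. Survival expressed as a percentage of vehicle, and IC50 taken from dose–response curves.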

The test system of the next data set is MCF-7/TamR. In words: Proliferation of breast cancer cells, MCF-7/TamR. The class given is cell-based. As to conditions: Homo sapiens, MCF7, 120 h, read-out: IC50, proliferation. In outline: as §1
The next data set deals with T47D-kb-Luc cells. In words: T47D-kb-Luc ERE luciferase reporter gene assay. Particulars: at 1 nM, in the presence of 0.01 nM estradiol (E2). Format: cell-based, human. In outline: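 Stably transfected T47D-kb-Luc reporter cells were stimulated with estradiol at 10−11 M plus test compound at 0.1, 1 or 10 nM. ERE-driven activity was read as relative luciferase units and normalized to the estradiol-only control. Run in quadruplicate in at least three separate experiments, reported as mean ± SD (%).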
(In general: Reporter assays use an easily measured gene product as a stand-in for the process of interest.)

For data set [1], the target named is T1, ERα (Homo sapiens, UniProt P03372).
T1 sequence (P03372 1-595): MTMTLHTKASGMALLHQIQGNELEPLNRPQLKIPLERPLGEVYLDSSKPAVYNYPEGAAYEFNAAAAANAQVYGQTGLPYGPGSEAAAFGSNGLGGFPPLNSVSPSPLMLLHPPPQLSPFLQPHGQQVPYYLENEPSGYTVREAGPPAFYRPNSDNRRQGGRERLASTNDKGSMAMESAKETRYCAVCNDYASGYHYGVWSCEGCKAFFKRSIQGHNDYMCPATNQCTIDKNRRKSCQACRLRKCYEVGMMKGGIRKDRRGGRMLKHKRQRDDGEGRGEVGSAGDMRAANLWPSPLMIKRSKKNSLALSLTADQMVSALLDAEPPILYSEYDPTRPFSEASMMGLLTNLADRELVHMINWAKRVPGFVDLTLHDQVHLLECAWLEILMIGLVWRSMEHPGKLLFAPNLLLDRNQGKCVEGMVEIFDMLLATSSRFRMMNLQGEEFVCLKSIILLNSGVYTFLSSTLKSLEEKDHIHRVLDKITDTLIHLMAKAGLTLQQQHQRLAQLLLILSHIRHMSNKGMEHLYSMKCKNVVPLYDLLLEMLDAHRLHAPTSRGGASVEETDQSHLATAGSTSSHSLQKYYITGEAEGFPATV
Kind of data set: Western blot of ERα downregulation in T47D cells. The class given is cell-based. As to conditions: dose range 0.03–1 μM. (Immunoblotting shows a protein as a band on a membrane.)

In data set [2] the target is T1, ERα. Kind of data set: Western blot of ERα downregulation in T47D/PKCα cells. The class given is cell-based. As to conditions: dose range 0.03–1 μM.
Data set [3] in a line: Stability in culture media in vitro. Format: in vitro ADME. As to conditions: dissolved in ethanol then diluted in culture media for an extended period of time.
The conditions of data set [4]: patients, cited from earlier work.

`CC/C(=C(\c1ccc(O)cc1)c1ccc(OCCN(C)C)cc1)c1ccccc1` [Compound 4-OHT, 4-hydroxytamoxifen]: the figures for the IC50 in the data set with MCF-7 and with MCF-7/TamR were 0.0033 µM and 22 µM, respectively.

With `C[C@]12CC[C@@H]3c4ccc(B(O)O)cc4C[C@@H](CCCCCCCCC[S+]([O-])CCCC(F)(F)C(F)(F)F)[C@H]3[C@@H]1CC[C@@H]2O` (stereo partly drawn) [Compound 5, ((7R,8R,9S,13S,14S,17S)-17-Hydroxy-13-methyl-7-(9-((4,4,5,5,5-pentafluoropentyl)sulfinyl)nonyl)-7,8,9,11,12,13,14,15,16,17-deca-hydro-6H-cyclopenta[a]phenanthren-3-yl)boronic Acid], in the data set with T47D-kb-Luc cells, the “inhibition of E2-induced luciferase (ERE activity)” value is reported as “completely blocking the estrogen response element (ERE) activity”. The ER downregulation level entry at ERα [1] and on ERα [2] was “greater than 50%” throughout. Moreover, in data set [3], the “metabolic stability in vitro” value was “metabolic stability was later confirmed in vitro”.

Take `C[C@]12CC[C@@H]3c4ccc(O)cc4C[C@@H](CCCCCCCCC[S+]([O-])CCCC(F)(F)C(F)(F)F)[C@H]3[C@@H]1CC[C@@H]2O` (stereo partly shown) [fulvestrant]: the ER downregulation level entry at ERα [1] and on ERα [2] was “greater than 50%” throughout. Moreover, the peak blood concentration in data set [4] (500 mg im, FINDER1 and FINDER2 clinical trials ref 3, 5) was below 25 ng/mL. For the same molecule, the “time to reach steady-state serum concentration” value in data set [4] (im monthly dose of 250 mg ref 4) was “over 3 months”.
